High-throughput results deposited in PubChem BioAssay by several laboratories.
An excerpt weighted towards active compounds, which were near 2% of everything screened.
Rpn11 inh – inhibitors of human proteasome Rpn11; O00487; human 26S proteasome, Ub4-pepOG fluorescence polarization; 20S core pre-blocked with epoxomicin; inhibition, % at 20 µM; 0.59% of 360,000 active;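 active = inhibition at 20 µM, scaled to each plate's controls, above about 33%, limit read from the data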
CSN deneddyl inh – blocks human CSN-mediated cullin deneddylation. Q92905. Purified CSN, SCF-Nedd8-OG deneddylation, fluorescence polarization. inhibition, % at 12.5 µM. 0.38% of 360,000 active;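 active = pattern-corrected inhibition above about 35%, with an unprinted fluorescence ratio check between 0.5 and 1.5, limit read from the data, passing the limit was not always enough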
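Assay system: Purified human Csn5 enzyme expressed in HEK293T cells | Amount: Enzyme 0.24 nM | Measured by: Fluorescence polarization readout | Medium: Tris/NaCl/DTT buffer, pH 7.5 | Compound dosing: One concentration, 12.5 µM, 0.25% DMSO | Times: 90 min incubation of compound, enzyme and substrate at room temperature | Control set: no-enzyme wells high, enzyme-with-substrate wells low | Read-out: % inhibition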
ATG4B inhibitor – ATG4B (human) cysteine protease inhibition | AID 504462 | ATG4B cleavage of LC3-PLA2, NBD-HPC fluorescence, 1 h | 0.51% of 340,000 active | inhibition, % at 8.33 µM; in the data active = inhibition above about 40%
Target sequence (Q9Y4P1 whole entry, looked up): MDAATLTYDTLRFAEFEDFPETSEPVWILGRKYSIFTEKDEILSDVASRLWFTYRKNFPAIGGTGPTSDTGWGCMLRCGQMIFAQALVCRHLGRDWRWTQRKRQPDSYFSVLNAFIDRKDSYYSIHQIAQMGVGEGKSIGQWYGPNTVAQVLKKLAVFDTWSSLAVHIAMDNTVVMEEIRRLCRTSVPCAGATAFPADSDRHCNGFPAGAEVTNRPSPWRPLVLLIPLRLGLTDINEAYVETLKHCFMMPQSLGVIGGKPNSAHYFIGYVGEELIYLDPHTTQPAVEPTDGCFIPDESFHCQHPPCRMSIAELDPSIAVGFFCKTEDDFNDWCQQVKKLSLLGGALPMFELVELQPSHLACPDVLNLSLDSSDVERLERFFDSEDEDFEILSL
TPT1 inhibitor – blocks Candida albicans tRNA 2'-phosphotransferase | recombinant caTPT1, FP RNA substrate dephosphorylation | inhibition, % at 5 µM | 0.81% of 300,000 active;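 active = inhibition above the mean of all tested compounds plus 3 SD, set per screening campaign, cut at about 24% in these data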
HNF4A DNA FP – change in binding of human HNF4 alpha to DNA. HNF4a-FITC DNA binding, fluorescence polarization, 1 h. activity change, % at 10 µM. P41235. 0.3% of 360,000 active; in the data active = activity change above about 30%, passing the limit was not always enough
SENP1 inh – blocks the human SENP1 SUMO protease catalytic domain; inhibition, % at 10 µM; Q9P0U3; recombinant SENP1 catalytic domain, CyPet-SUMO1-YPet FRET cleavage; 0.21% of 360,000 active;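 active = inhibition at least 30% at 10 µM, raw YFP signal under a set limit, fluorescence ratio 0.5 to 1.5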
Target sequence (Q9P0U3 419-644 limits assumed): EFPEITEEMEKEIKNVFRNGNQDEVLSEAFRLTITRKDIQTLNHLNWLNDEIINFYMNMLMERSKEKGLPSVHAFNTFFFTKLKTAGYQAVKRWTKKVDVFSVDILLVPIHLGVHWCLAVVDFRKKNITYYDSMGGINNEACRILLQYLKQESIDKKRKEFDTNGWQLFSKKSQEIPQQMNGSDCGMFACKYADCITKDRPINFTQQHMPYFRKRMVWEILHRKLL
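System: Recombinant human SENP1 catalytic domain, His6-tagged | Incubation: Enzyme reaction for 50 min at room temperature, dark | Medium: Tris pH 8 with BME, BSA, NP40 and catalase | Also added: 25 nM SUMO1 FRET substrate | Compound: 10 µM single point, 0.5% DMSO | Measured by: FRET fluorescence in CFP and YFP emission channels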
ATG4B confirm – ATG4B (human) inhibition, single-dose confirmed; inhibition, % at 8.33 µM; shares compounds with ATG4B inhibitor; ATG4B protease fluorescent substrate cleavage assay; 92% of 320 active; AID 504757; in the data active = inhibition above about 39%
PLA2 ctr – PLA2 (human) inhibition in ATG4B counter-screen; 66% of 1,600 active; purified PLA2, NBD-C6-HPC fluorescence, 45 min; inhibition, % at 8.33 µM; shares compounds with ATG4B inhibitor; in the data active = inhibition above about 50%
Large screens that a line does not name were inactive (follow-up assays come after a bar, where shown).

O=C(O)/C=C/c1ccccc1Oc1ccc(Cl)cc1Cl	ATG4B inhibitor 41 | ATG4B confirm 68 | PLA2 ctr inactive
Nc1nn(-c2ccccc2)c(N)c1N=Nc1ccccc1F	ATG4B inhibitor 70 | PLA2 ctr 72
Cc1c(CCC(=O)O)c(=O)oc2cc3occ(C(C)(C)C)c3cc12	ATG4B inhibitor 44 | PLA2 ctr 61
Cc1nn(-c2ccccc2)c(N)c1N=Nc1ccccc1	ATG4B inhibitor 73 | PLA2 ctr 81
COc1ccc(OC)c(NC(=O)c2nnn(Cc3ccccc3C)c2N)c1	ATG4B inhibitor 60 | PLA2 ctr 64
CCc1nc2ccc(C(=O)Nc3ccc(OC)c(OC)c3)cn2c1N(C)Cc1cccs1	none (no result: ATG4B inhibitor, TPT1 inhibitor)
c1ccc2c(c1)ccc1[nH]c3c(c12)CCCC3	none (no result: TPT1 inhibitor)
C=CCc1ccccc1OCC(=O)NNC(=S)NCc1ccccc1	ATG4B inhibitor 69 | PLA2 ctr 69
O=C(CNC1CCCCCC1)Nc1ccccc1N1CCCCC1	ATG4B inhibitor 46 | PLA2 ctr 53
CC1(C(=O)NS(=O)(=O)Cc2cccc(Cl)c2)CCN1C(=O)c1ccc(C2CCCCC2)cc1 (stereo not given)	none (no result: ATG4B inhibitor, TPT1 inhibitor)
COc1cc(/C=C/C(=O)OCC(=O)Nc2ccc3c(c2)OCCO3)ccc1O	none
CC1CC(=O)c2ccccc2C1C (stereo not given)	none (no result: TPT1 inhibitor)
COc1ccc(S(=O)(=O)N(Cc2cccs2)C2CCCC2)cc1	ATG4B inhibitor 50 | PLA2 ctr 54
O=C(c1ccc(OC2CCN(Cc3ccccc3OC(F)F)CC2)cc1)N1CCCC1	ATG4B inhibitor 42 | PLA2 ctr 52
Cc1cccc(CN2[C@H](CO)C=CS2(=O)=O)c1	none (no result: ATG4B inhibitor, TPT1 inhibitor)
Cc1cccc(N=Nc2c(C)nn(-c3ccccc3)c2N)c1C	ATG4B inhibitor 82 | PLA2 ctr 90
Cc1cccc(C)c1OCC(O)Cn1c2ccccc2c2ccccc21 (stereo not given)	ATG4B inhibitor 53 | PLA2 ctr 61
O=C(c1ccccc1)C1CC=CCC1C(=O)c1ccccc1 (stereo not given)	none (no result: TPT1 inhibitor)
O=c1/c(=C/c2ccccn2)sc2nc3ccccc3n12	none
Fc1ccc(C2CC(c3ccco3)=Nc3ccccc3S2)cc1 (stereo not given)	ATG4B inhibitor 46 | PLA2 ctr 67
COc1ccc(C(=O)CCc2nc3ccccc3s2)cc1	none
O=C(CNCC1CCCCC1)Nc1ccccc1N1CCCCC1	ATG4B inhibitor 41 | ATG4B confirm 65 | PLA2 ctr inactive
O=C(CNCCC1=CCCCC1)Nc1ccccc1N1CCCCC1	ATG4B inhibitor 49 | PLA2 ctr 53
Cc1nn(-c2ccccc2)c(N)c1N=Nc1ccc(Cl)cc1	ATG4B inhibitor 81 | PLA2 ctr 89
COc1cc(/C=C/CN2CCC(Oc3ccc(C(=O)N4CCCC4)cc3)CC2)ccc1O	ATG4B inhibitor 40 (no result: TPT1 inhibitor) | PLA2 ctr inactive
COc1cccc(NS(=O)(=O)c2ccc3c(c2)C2C=CCC2C(c2ccc(C(=O)O)cc2)N3)c1 (stereo not given)	ATG4B inhibitor 67 | ATG4B confirm 62 | PLA2 ctr inactive
COC(=O)c1ccc(NC(=O)Cc2ccccc2)cc1	none
CC1CCc2sc(C(=O)NN=C3CCCC3)cc2C1 (stereo not given)	none (no result: ATG4B inhibitor, TPT1 inhibitor)
O=c1oc(-c2ccccc2)nc2sc3c(c12)CCC3	ATG4B inhibitor 56 | ATG4B confirm 72 | PLA2 ctr inactive
O=C(NCc1ccc(Cl)cc1)c1ccccc1CCc1ccccc1	ATG4B inhibitor 55 | PLA2 ctr 53
O=C(Nc1cc(C(=O)Nc2ccccc2C(=O)O)cc(C(=O)Nc2ccccc2C(=O)O)c1)c1ccccc1	ATG4B inhibitor 68 | PLA2 ctr 84
COc1cccc(NC(=O)C2(C)CCN2Cc2ccc(SC)cc2)c1 (stereo not given)	none (no result: ATG4B inhibitor, TPT1 inhibitor)
O=C(O)c1ccc(Cl)c(NC(=O)C2CCN(S(=O)(=O)c3cccs3)CC2)c1	none (no result: ATG4B inhibitor, TPT1 inhibitor)
OC(c1ccccc1)c1ncc(-c2ccccc2Cl)[nH]1 (stereo not given)	none (no result: ATG4B inhibitor, TPT1 inhibitor)
CCCCCCCCCCCCCCCC[N+](C)(C)CCN(Cc1ccc(OC)cc1)c1ncccn1	Rpn11 inh 77, ATG4B inhibitor 67 | PLA2 ctr 61
O=C(NCCCN1CCCC1=O)c1ccc(Cl)c(S(=O)(=O)N2CCCCC2)c1	none (no result: TPT1 inhibitor)
CCN(CC)CCCn1c2c(c(SCC(=O)Nc3nccs3)nc1=O)CCC2	none
COCO/C=C(\NC(C)=O)c1ccccc1	none (no result: TPT1 inhibitor)
O=C(c1ccc(OC2CCN(Cc3ccc(C(F)(F)F)cc3)CC2)cc1)N1CCCCC1	ATG4B inhibitor 41 | PLA2 ctr 51
COc1ccc(-c2ncncc2-c2csc(C)n2)c(O)c1OC	none
CCOC(=O)C1CCN(C(=O)C(C)Sc2nnc3ccccn23)CC1 (stereo not given)	none (no result: TPT1 inhibitor)
CC1CC(C)CN(C(=O)C2CCN(S(=O)(=O)c3ccc4c(c3)CC(C)N4C(=O)C3CC3)CC2)C1 (stereo not given)	ATG4B inhibitor 43 | ATG4B confirm 60 | PLA2 ctr inactive
Nc1nn(-c2ccccc2)c(N)c1N=Nc1ccccc1	ATG4B inhibitor 45 | ATG4B confirm 64 | PLA2 ctr inactive
CCN(CC)c1ccc2nc3c4ccccc4c(=O)cc-3oc2c1	none (no result: Rpn11 inh, CSN deneddyl inh, TPT1 inhibitor, HNF4A DNA FP, SENP1 inh)
CCCCn1c(=O)c2ccccc2c2ccccc2c1=O	ATG4B inhibitor 64 | PLA2 ctr 75
COc1cccc(NC(=O)COC(=O)c2c(C)nn(-c3ccccc3)c2C)c1	none (no result: TPT1 inhibitor)
Cc1nn(-c2ccccc2)c(N)c1N=Nc1cccc(S(=O)(=O)N2CCOCC2)c1	ATG4B inhibitor 44 | PLA2 ctr inactive
O=C(O)c1cc(NN=Nc2cccc([N+](=O)[O-])c2)cc([N+](=O)[O-])c1	ATG4B inhibitor 83 | PLA2 ctr 87
C/C(=C/CCC(C)[C@H]1CC[C@@]2(C)C3=C(CC[C@]12C)[C@@]1(C)CCC(=O)C(C)(C)[C@@H]1CC3)C(=O)O (stereo not given in full)	ATG4B inhibitor 46 | ATG4B confirm 79 | PLA2 ctr inactive
N#CCCN(Cc1cccnc1)CN1C(=O)c2ccccc2C1=O	none (no result: ATG4B inhibitor, TPT1 inhibitor)
